Converted amounts (≈) assume the structure as drawn.
Experiments:
Escherichia coli = test: Antimicrobial activity against Escherichia coli ATCC 25922; type: functional
[1] = Stability in presence of alpha-chymotrypsin after 48 hrs; type: ADME
Method in brief: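 Digestion with α-chymotrypsin (2 μg/mL final) of 100 μg/mL compound in 100 mM Tris-HCl with 10 mM CaCl2. Aliquots taken at 0, 15, 30, 60, 120, 240 min, 24 and 48 h. Quenched with 10% acetic acid plus atenolol external standard, then quantified by LC-MS/MS in positive MRM mode, in duplicate. Remaining compound expressed relative to enzyme-free control.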

[2] = Stability in aqueous solution at pH7.4 after 48 hrs; type: physicochemical; conditions: buffer, pH 7.4, 48 h
[3] = Hemolytic activity in human RBC assessed as hemolysis at 1000 ug/ml after 1 hr; type: ADME, cell-based; conditions: erythrocyte

- MIC (Escherichia coli): 144 µM (≈ 66.9 µg/mL)
- Stability [1]: Stable
- Stability [2]: Stable
Compound: N=C(N)NCCC[C@H](NC(=O)C(CN)(CCC1CCCCC1)CCC1CCCCC1)C(N)=O
- MBC (Escherichia coli): 289 µM (≈ 134 µg/mL)
- Activity [3]: Non-toxic
